In ChEMBL document CHEMBL4725467, “Antiferroptotic Activity of Phenothiazine Analogues: A Novel Therapeutic Strategy for Oxidative Stress Related Disease” (ACS Med Chem Lett, 2020):
The source made the active and inactive calls. The rule behind the calls is not given here.

Assays:
[1] = test system: Lymphocyte; assay: Anti-ferroptotic activity in FRDA patient-derived Lymphocyte assessed as reduction in RSL3-induced lipid peroxidation incubated for overnight followed by RSL3 stimulation and measured after 90 mins by FACS analysis; format: functional, cell-based; conditions: Homo sapiens, 1.5 h
Method in brief: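 FRDA patient lymphocytes pretreated with a range of concentrations, then challenged with RSL3 (GPX4 inhibitor) at 2 μM; lipid peroxidation read with the C11-BODIPY581/591 fluorescent probe. EC50 taken from dose–response curves by nonlinear regression fit.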

[2] = Inhibition of erastin-induced cell death in FRDA patient-derived fibroblast assessed as depletion of cellular ATP incubated for 12 hrs followed by erastin stimulation and measured after by luciferase-linked ATPase enzymatic assay; format: functional, tissue-based; conditions: Homo sapiens
Method in brief: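 Primary FRDA patient fibroblasts treated with compound, then challenged with erastin (cystine-glutamate exchange inhibitor, GSH depletion). Cell death read as depletion of cellular ATP by a luciferase-linked kit assay.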

[3] = test system: Lymphocyte; assay: Induction of mitochondria membrane potential depolarization in FRDA patient-derived lymphocyte at 2.5 uM incubated for 16 hrs by JC-1 probe based flow cytometry analysis; format: functional; conditions: Homo sapiens
Method in brief: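 Mitochondrial inner membrane potential in FRDA lymphocytes measured by flow cytometry with the ratiometric probe JC-1. Percent of cells with intact Δψm taken from a two-dimensional color density dot plot. Duplicates run in two independent runs.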

[4] = test system: Lymphocyte; assay: Induction of ATP production in FRDA patient-derived lymphocyte at 2.5 uM incubated for 24 hrs by luciferase-linked ATPase enzymatic assay; format: functional, tissue-based; conditions: Homo sapiens
Method in brief: (§1)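 Total cellular ATP in cultured FRDA lymphocytes after 24 h with compound in glucose-free medium with 25 mM galactose, to force OXPHOS dependence. Tested range 100 nM–2.5 μM. Expressed as percent of total ATP relative to untreated control.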

[5] = test system: Lymphocyte; assay: Induction of ATP production in FRDA patient-derived lymphocyte at 0.1 to 0.5 uM incubated for 24 hrs by luciferase-linked ATPase enzymatic assay; format: functional, tissue-based; conditions: Homo sapiens, dose microM 0.1-0.5, time 24.0 hrs; method in brief: as §1
[6] = test system: Lymphocyte; assay: Cytotoxicity against FRDA patient-derived lymphocyte at 0.25 to 2.5 uM incubated for 24 to 48 hrs by flow cytometry analysis; format: cell-based; conditions: human, dose 0.25-2.5 µM, time 24-48 hrs
Method in brief: (§2)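 FRDA lymphocytes kept 24 h in glucose-free medium with galactose to force reliance on mitochondrial ATP. Viability by flow cytometry with dual staining, calcein-AM for live and ethidium homodimer-1 for dead cells. Percent live cells taken from a two-dimensional color density dot plot. Duplicates run in two independent experiments.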

[7] = test system: Lymphocyte; assay: Induction of ATP production in FRDA patient-derived lymphocyte at 0.1 to 2.5 uM incubated for 24 hrs by luciferase-linked ATPase enzymatic assay; format: functional, tissue-based; conditions: Homo sapiens, dose microM 0.1-2.5, time 24.0 hrs; method in brief: as §1
[8] = test system: Lymphocyte; assay: Cytotoxicity against FRDA patient-derived lymphocyte at 2.5 uM incubated for 24 to 48 hrs by flow cytometry analysis; format: cell-based; conditions: human, time 24-48 hrs; method in brief: as §2
[9] = test system: HepG2; assay: Inhibition of ferroptosis in human HepG2 cells assessed as increase in pAMPK/AMPK ratio at 1 uM incubated for 24 hrs by Western blot analysis; format: functional, cell-based
Method in brief: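 HepG2 cells treated with or without compound. AMPK, p-AMPK and β-actin (loading control) detected by Western blot and quantified as p-AMPK/AMPK ratio. Triplicate experiments, mean ± SEM.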

[10] = test system: Lymphocyte; assay: Induction of ATP production in FRDA patient-derived lymphocyte incubated for 24 hrs by luciferase-linked ATPase enzymatic assay; format: functional, tissue-based; conditions: Homo sapiens, dose microM 0.25-2.5, time 24.0 hrs; method in brief: as §1
[11] = test system: Lymphocyte; assay: Induction of ATP production in FRDA patient-derived lymphocyte at 0.1 uM incubated for 24 hrs by luciferase-linked ATPase enzymatic assay; format: functional, tissue-based; conditions: Homo sapiens; method in brief: as §1
[12] = test system: Lymphocyte; assay: Induction of ATP production in FRDA patient-derived lymphocyte at 0.1 and 0.25 uM incubated for 24 hrs by luciferase-linked ATPase enzymatic assay; format: functional, tissue-based; conditions: Homo sapiens, dose microM 0.1-0.25, time 24.0 hrs; method in brief: as §1

EC50 [1] [nM]	Structure (SMILES)	EC50 [2] [nM]	Activity [3]	Activity [8]	also measured
48	CCOC(=O)c1ccc(NC2CCCCC2)c(N)c1	33	–	–	–
22	Clc1cccc(CNC2=Nc3ccccc3NC23CCNCC3)c1	22	–	–	–
16	CCCCCCCCCCCCc1cc2nc3ccc(N(C)C)cc3sc-2cc1=O	15	Active	–	Activity [4]: inactive; Activity [5]: Active; Activity [6]: Non-Toxic
53	CCCCCCCCCc1cc2nc3ccc(N(C)C)cc3sc-2cc1=[N+](C)C.[I-]	37	Active	Toxic	Activity [7]: inactive
26	CN(C)c1ccc2nc3ccc(=O)cc-3sc2c1	27	Active	–	pAMPK/AMPK ratio increase (active/not active) [9]: Active
–	CN(C)c1ccc2nc3ccc(=[N+](C)C)cc-3sc2c1	–	Active	–	Activity [10]: inactive; pAMPK/AMPK ratio increase (active/not active) [9]: inactive; Activity [11]: Active
12	CCCCCCCCCc1cc2nc3ccc(N(C)C)cc3sc-2cc1=O	11	Active	Toxic	Activity [11]: Active
76	CCCCCCCCc1cc2nc3ccc(N(C)C)cc3sc-2cc1=[N+](C)C.[I-]	39	Active	Toxic	Activity [7]: inactive
> 2500	CC(=O)N1c2ccc(N(C)C)cc2Sc2cc(N(C)C)ccc21	–	–	–	–
14	CCCCCCCCc1cc2nc3ccc(N(C)C)cc3sc-2cc1=O	15	Active	Toxic	Activity [11]: Active
> 500	Cc1c(C)c2c(c(C)c1O)CC[C@@](C)(CCC[C@H](C)CCC[C@H](C)CCCC(C)C)O2 [ALPHA-TOCOPHEROL]	> 500	–	–	–
88	CN(C)c1ccc2nc3ccc(N(C)C)cc3[s+]c2c1.[Cl-] [METHYLENE BLUE ANHYDROUS]	43	–	Toxic	–
38	CCCCCCCCCCc1cc2nc3ccc(N(C)C)cc3sc-2cc1=[N+](C)C.[I-]	29	Active	Toxic	pAMPK/AMPK ratio increase (active/not active) [9]: Active; Activity [7]: inactive
9	CCCCCCCCCCc1cc2nc3ccc(N(C)C)cc3sc-2cc1=O	10	Active	Toxic	pAMPK/AMPK ratio increase (active/not active) [9]: Active; Activity [11]: Active
70	CCCCCCCCCCCCCCCCc1cc2nc3ccc(N(C)C)cc3sc-2cc1=[N+](C)C.[I-]	55	–	–	Activity [12]: Active; Activity [4]: inactive; Activity [6]: Non-Toxic
25	CCCCCCCCCCCCCCCCc1cc2nc3ccc(N(C)C)cc3sc-2cc1=O	22	–	–	Activity [4]: inactive; Activity [5]: Active; Activity [6]: Non-Toxic
54	CCCCCCCCCCCCc1cc2nc3ccc(N(C)C)cc3sc-2cc1=[N+](C)C.[I-]	35	Active	Toxic	–
